Usually IC50 stands for the concentration that gives 50% inhibition. By Ki is commonly meant the equilibrium dissociation constant of an inhibitor or competing ligand from its target. Read a high Ki as weaker binding.

The record followed here is ChEMBL document CHEMBL2157902, “Modified tetrahalogenated benzimidazoles with CK2 inhibitory activity are active against human prostate cancer cells LNCaP in vitro” (Bioorg Med Chem, 2012).

Active and inactive are the calls of the source. The rule behind the calls is not given here.

The subject of test [1] is LNCaP. The test is described as follows: Induction of apoptosis in human LNCAP cells assessed as PARP cleavage at 10 uM after 24 hrs by Western blot analysis. Format: functional, cell-based. In outline: (§1)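 LNCaP cells treated 24 h at 10 or 20 µM, then lysed in RIPA buffer with protease inhibitors and protein measured by Bradford. Extracts (150 µg) run on 7.5% SDS-PAGE and tank-blotted to PVDF. Probed overnight at 4 °C with polyclonal rabbit anti-PARP (1:1000), detected with peroxidase anti-rabbit and chemiluminescence. Full-length and 85 kDa fragment scored.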
Background: Immunoblotting shows a protein as a band on a membrane.

Test [2] in a line: Inhibition of CK2.
Test [3] is described as follows: Inhibition of rat liver CK2 using RRRADDSDDDDD as substrate.
Test [4] relates to LNCaP. Nature of the test: Antiproliferative activity against human LNCAP cells assessed as decrease in cell viability at 10 to 20 uM after 24 to 48 hrs by MTT assay. It is filed as functional, cell-based. The method, boiled down:
(§2)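 LNCaP cells grown in RPMI1640 with 10% FBS at 37 °C, 5% CO2. Seeded at 2 × 10^4 cells/500 µl in 24-well plates the day before treatment, then exposed to 10 or 20 µM for 24 or 48 h. MTT was added for a further 1 h, cells lysed and A595 read. Viability given as % of DMSO-treated control. Mean of at least three independent experiments.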

Test [5] concerns LNCaP. Nature of the test: Antiproliferative activity against human LNCAP cells after 24 by MTT assay. The following applies: read-out: LD50 (the source's name). It is filed as functional. The method, boiled down: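 LNCaP cells were grown in RPMI1640 with 10% FBS at 37 °C under 5% CO2, and 2 × 10^4 cells/well were seeded the day before. Cells were treated with 3–10 µM for 24 h. MTT (5 mg/ml) was then added for 1 h, cells were lysed, and absorbance was read at 595 nm. Viability was expressed as % of DMSO control. LD50 was calculated by curve fitting, mean of ≥3 independent experiments.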
Background: Formazan colour is commonly taken as a measure of viable cells.

Test [6] has as its system LNCaP. Nature of the test: Antiproliferative activity against human LNCAP cells after 24 to 48 hrs by MTT assay. Format: functional. The following applies: read-out: LD50 (the source's name). In outline: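 LNCaP cells were grown in RPMI1640 with 10% FBS at 37 °C under 5% CO2, and 2 × 10^4 cells/well were seeded the day before treatment. Cells were exposed to 10 or 20 compound for 24 and 48 h. MTT (5 mg/ml) was then added for 1 h, cells were lysed, and A595 was read. Viable cells were expressed as % of DMSO-treated control, mean of ≥3 independent experiments.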

For test [7], the system named is LNCaP. Nature of the test: Induction of apoptosis in human LNCAP cells assessed as PARP cleavage at 20 uM after 24 hrs by Western blot analysis. Format: functional, cell-based. The method, boiled down: as §1
Test [8] concerns LNCaP. Nature of the test: Antiproliferative activity against human LNCAP cells assessed as decrease in cell viability at 20 uM after 48 hrs by MTT assay. It is filed as functional. The method, boiled down:
as §2

Test [9] has as its system LNCaP. Nature of the test: Antiproliferative activity against human LNCAP cells assessed as decrease in cell viability at 10 uM after 48 hrs by MTT assay. Format: functional. The method, boiled down:
as §2

The subject of test [10] is LNCaP. The test is described as follows: Induction of apoptosis in human LNCAP cells assessed as PARP cleavage after 24 hrs by Western blot analysis. It is filed as functional, cell-based. The method, boiled down:
as §1

In the case of `CN(C)c1nc2c(Br)c(Br)c(Br)c(Br)c2n1CC(=O)O`, the outcome in the test on LNCaP [1] and with LNCaP [4] was inactive. The compound further showed an IC50 in test [2] of 0.27 µM. Further, the affinity in test [3] corresponds to a Ki of 0.25 µM.

With `CN(C)CCNc1nc2c(Br)c(Br)c(Br)c(Br)c2[nH]1`, the CC50 in the test on LNCaP [5] was 9.37 µM; in the test with LNCaP [6] it was < 10 µM. Besides, in the test with LNCaP [7], the outcome was Active. In addition, the affinity in test [3], expressed as Ki, was 0.16 µM.

In turn, `CN(C)c1nc2c(Br)c(Br)c(Br)c(Br)c2[nH]1` returned a Ki in test [2] of 0.04 µM.

In the case of `Brc1c(Br)c(Br)c2[nH]cnc2c1Br`, the Activity in the test with LNCaP [8] and in the test with LNCaP [9] was 20% throughout. Besides, the result with LNCaP [7] was Active.

As to `NCCCCNc1nc2c(Br)c(Br)c(Br)c(Br)c2[nH]1`, the outcome in the test with LNCaP [1] and in the test with LNCaP [7] was inactive. The CC50 in the test with LNCaP [6] was < 10 µM. Besides, the Activity in the test with LNCaP [8] and in the test with LNCaP [9] was 20% each time.

Regarding `NCCCNc1nc2c(Br)c(Br)c(Br)c(Br)c2[nH]1`, the CC50 in the test with LNCaP [6] is < 10 µM. Besides, the result with LNCaP [7] was Active.

Turning to `Cn1c(NCCN)nc2c(I)c(I)c(I)c(I)c21`, the outcome in the test with LNCaP [1] and with LNCaP [7] was inactive. Moreover, the CC50 with LNCaP [5] was 4.75 µM; with LNCaP [6], < 10 µM.

For `CN(C)CCNc1nc2c(I)c(I)c(I)c(I)c2[nH]1`, the CC50 with LNCaP [5] was 7.37 µM; in the test on LNCaP [6] it was < 10 µM. For the same compound, the result in the test on LNCaP [7] was Active.

As for `NCCNc1nc2c(Br)c(Br)c(Br)c(Br)c2[nH]1`, the result in the test with LNCaP [1] and with LNCaP [7] was Active. The CC50 in the test on LNCaP [5] was 7.22 µM; with LNCaP [6], < 10 µM. In addition, in the test on LNCaP [10], the Activity result was “Dose-dependent effect”.

For the compound `Cn1c(NCCN)nc2c(Br)c(Br)c(Br)c(Br)c21`, the outcome in the test on LNCaP [1] and in the test with LNCaP [7] was inactive. In addition, the CC50 in the test on LNCaP [6] was < 10 µM.

For `NCCNc1nc2c(I)c(I)c(I)c(I)c2[nH]1`, the CC50 with LNCaP [6] is < 10 µM. In addition, the outcome in the test with LNCaP [7] was Active.

For the compound `O=C(O)CCCSc1nc2c(Br)c(Br)c(Br)c(Br)c2[nH]1`, the result in the test with LNCaP [1] and in the test with LNCaP [4] was inactive. The same compound yielded an IC50 in [2] of 0.27 µM.

With `Ic1c(I)c(I)c2[nH]cnc2c1I`, the Activity in the test on LNCaP [8] and with LNCaP [9] was 20% throughout. Also, the result with LNCaP [7] was Active.
